Laboratory results as given in article PMC4650901 (Scientific Reports, 2014).

Assays:
[1] = tested on: HepG2 cells; test: MTT assay for cell viability/proliferation, HepG2; format: cell-based; conditions: Homo sapiens, HepG2, 24 h; for IC80: read-out: IC80 of glycolysis inhibitors; for IC50: read-out: IC50 HepG2
[2] = tested on: HepG2 cells; test: Cell cycle analysis by flow cytometry; format: cell-based, human; conditions: HepG2, 24 h
Summary of the method: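 Treatments: A-375 cells with test compound at 0, 1, 3, 5 μM; HepG2 cells untreated, 2-DG 20 mM, test compound 4 μM, or 20 mM + 4 μM; all 24 h. 1 × 10^6 cells washed twice in PBS and fixed overnight in 70% ice-cold ethanol. Stained 30 min at 4°C in the dark with 1% Triton X-100, 0.01% RNase, 0.05% PI. Flow cytometry, three experiments.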

[3] = tested on: HepG2 cells; test: Annexin V-FITC/PI double staining, HepG2; format: cell-based, human; conditions: HepG2, 24 h, single drug 2-DG (Fig. 5b: 40 mM)
Summary of the method: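 HepG2 cells exposed 24 h to test compound, 2-DG, or both. 3 × 10^5 cells harvested, PBS-washed twice, stained with Annexin V-FITC and PI for 15 min in the dark, then analysed by flow cytometry. Quadrants: Annexin V−/PI− healthy, V+/PI− early apoptotic, V+/PI+ late apoptotic/necrotic, V−/PI+ necrotic. Three experiments.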

[4] = tested on: caspase-3; test: Caspase-3 activity assay in HepG2 lysates; format: cell-based, human; conditions: HepG2, 24 h; 2-DG 10, 20 mM; UA-4 2, 4 μM; 10 + 2, 20 + 4
Summary of the method: (§1)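 Lysates were prepared from HepG2 cells treated 24 h with 2-DG (0, 10, 20 mM), test compound (0, 2, 4 μM) or combinations (10 + 2, 20 + 4). Lysates were incubated 4 h at 37°C with pNA substrate: Ac-DEVD-pNA (caspase-3), Ac-IETD-pNA (caspase-8) or Ac-LEHD-pNA (caspase-9). Absorbance at 405 nm, normalised to protein concentration.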

[5] = tested on: caspase-8; test: Caspase-8 activity assay in HepG2 lysates; format: cell-based, human; conditions: HepG2, 24 h; 2-DG 10, 20 mM; UA-4 2, 4 μM; 10 + 2, 20 + 4
Summary of the method: as §1

[6] = tested on: caspase-9; test: Caspase-9 activity assay in HepG2 lysates; format: cell-based, human; conditions: HepG2, 24 h; 2-DG 10, 20 mM; UA-4 2, 4 μM; 10 + 2, 20 + 4
Summary of the method: as §1

[7] = tested on: hexokinase (HK); test: Hexokinase activity assay in HepG2 cells; format: cell-based, human; conditions: HepG2, 24 h
[8] = tested on: HepG2 cells; test: Intracellular ATP, luciferase-luciferin assay; format: cell-based, human; conditions: HepG2, 24 h of treatment (method: 12-h incubation)
Summary of the method: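 HepG2 cells seeded at 3 × 10^5/well and grown 24 h. Then incubated 12 h with 2-DG (0, 10, 20, 40 mM), test compound (0, 2, 4, 6 μM) or combinations (10 + 2, 20 + 4, 40 + 6). Cells PBS-washed, lysed on ice, and ATP read by luciferase–luciferin luminescence. Values normalised to protein and expressed as % of control mean.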

[9] = tested on: HepG2 cells; test: Lactate production assay; format: cell-based, human; conditions: HepG2, 24 h; UA-4 2, 4 and 6 μM
Summary of the method: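 HepG2 cells (3 × 10^5/well) treated 24 h with 2-DG (0, 10, 20, 40 mM), test compound (0, 2, 4, 6 μM) or combinations (10 + 2, 20 + 4, 40 + 6). Lactate in culture supernatant measured by kit at OD 530 nm and normalised to cell number. Medium background subtracted; means ± SD of triplicate wells.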

[10] = tested on: AGS cells; test: MTT assay for cell viability/proliferation, AGS; format: cell-based; conditions: Homo sapiens, 24 h, read-out: IC50 AGS
Summary of the method: (§2)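 Cells grown in RPMI 1640 with 10% heat-inactivated FBS and penicillin/streptomycin at 37°C, 5% CO2. Plated at 1 × 10^4/well overnight, then treated 24 h with graded test compound (DMSO stock diluted in medium, 0.1% DMSO final; vehicle control 0.1% DMSO). MTT added 4 h in phenol-red-free, serum-free medium; formazan dissolved in DMSO; A492. IC50 = concentration giving 50% growth inhibition; ≥3 repeats.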

[11] = tested on: A-375 cells; test: MTT assay for cell viability/proliferation, A-375; format: cell-based; conditions: Homo sapiens, A-375, 24 h, read-out: IC50 A-375
Summary of the method: as §2

[12] = tested on: HeLa cells; test: MTT assay for cell viability/proliferation, HeLa; format: cell-based; conditions: Homo sapiens, 24 h, read-out: IC50 HeLa
Summary of the method: as §2

[13] = tested on: HELF cells; test: MTT assay, normal counterpart cell line HELF; format: cell-based; conditions: Homo sapiens, 24 h, read-out: IC50 HELF
Summary of the method: as §2

[14] = tested on: four cancer cell lines (HepG2, AGS, A-375, HeLa); test: MTT assay, range over four cancer cell lines; format: cell-based; conditions: Homo sapiens, read-out: IC50 to suppress cell proliferation
Summary of the method: as §2

| SMILES | IC50 [1] [µM] | IC50 [10] [µM] | IC50 [11] [µM] | IC50 [12] [µM] | IC80 [1] [µM] | IC50 [13] [µM] | also measured |
| --- | --- | --- | --- | --- | --- | --- | --- |
| O=CC[C@@H](O)[C@H](O)[C@H](O)CO [Compound 2-DG, 2-Deoxy-D-glucose] | – | – | – | – | 50000 | – | cell cycle arrest (in words) [2]: cell cycle arrest in G2/M; apoptosis [3]: 13.7%; activity of caspase-3 [4]: dose-dependently increased; activity of caspase-8 [5]: dose-dependently increased; activity of caspase-9 [6]: dose-dependently increased; total hexokinase (HK) activity (in words) [7]: reduce the activity of hexokinase; intracellular ATP concentration (in words) [8]: slightly decreased; lactate production (in words) [9]: decreased lactate production |
| N[C@@H](CS)C(=O)O [L-Cys, L-cysteine] | – | – | – | – | 15000 | – | – |
| c1ccc([C@H]2CN3CCSC3=N2)cc1 [LM, levamisole] | – | – | – | – | 2500 | – | – |

Further lines, with some results ahead:

| IC50 [1] [µM] | IC50 [10] [µM] | IC50 [11] [µM] | IC50 [12] [µM] | SMILES | IC80 [1] [µM] | IC50 [13] [µM] | also measured |
| --- | --- | --- | --- | --- | --- | --- | --- |
| 10.32 ± 0.02 | 9.24 ± 0.13 | 8.56 ± 0.07 | 6.62 ± 0.21 | CC(=O)O[C@H]1C(=O)[C@@]2(C)[C@H]([C@H](OC(=O)c3ccccc3)[C@]3(O)C[C@H](OC(=O)[C@H](O)[C@@H](NC(=O)c4ccccc4)c4ccccc4)C(C)=C1C3(C)C)[C@]1(OC(C)=O)CO[C@@H]1C[C@@H]2O [Paclitaxel] | – | 7.17 ± 0.08 | – |
| 68.8 ± 3.71 | 43.2 ± 2.13 | 57.6 ± 3.21 | 33.1 ± 0.63 | C[C@H]1[C@H](C)CC[C@]2(C(=O)O)CC[C@]3(C)C(=CC[C@@H]4[C@@]5(C)CC[C@H](O)C(C)(C)[C@@H]5CC[C@]43C)[C@H]12 [UA, 3β-hydroxy-urs-12-en-28-oic acid] | – | 21.3 ± 1.76 | IC50 [14]: 33.1 to 68.8 µM |
